Experimental data pooled from the literature.
Compare with care: the assays were run in different laboratories.

CCc1cc(OC)c2nccc(N3CCc4c(cc(Cn5ccnc5)cc4-c4cn(C)nc4C(F)(F)F)C3=O)c2c1 — Tmax (male CD-1 mouse, plasma; oral, 50 mg/kg): 42 min
CC=Cc1ccc(O)c(OC)c1 — Tmax (mouse, brain; intranasal, 100 mg/kg): 5 min
CCc1ccc(Cc2cc([C@@H]3O[C@H](CO)[C@@H](O)[C@H](O)[C@H]3O)cc3c2CCC3)cc1 — Tmax (male C57BL/6 mouse, plasma; oral, 3 mg/kg): 30 min
CC(C)(C)c1cc(NC(=O)Nc2ccc(Oc3ccnc4[nH]c(=O)cnc34)cc2F)n(-c2ccccc2)n1 — Tmax (BALB/c mouse, plasma; intravenous, 2 mg/kg): 4.98 min
CC(C)NC(=O)COc1cccc(-c2nc(Nc3ccc4[nH]ncc4c3)c3ccccc3n2)c1 — Tmax (male C57BL/6 mouse, plasma; oral, 100 mg/kg): ≤ 120 min
COc1ccc(CNc2c3c(nc4ccc(C#N)cc24)CCN(C(C)=O)C3)cc1Cl — Tmax (mouse, plasma; intraperitoneal, 25 mg/kg): 15 min
CCc1cc(C(=O)NC)c2nccc(N3CCc4c(cc(Cn5ccnc5)cc4-c4cn(C)nc4C(F)(F)F)C3=O)c2c1 — Tmax (male CD-1 mouse, plasma; oral, 150 mg/kg): 30 min
O=C(c1nc2ccc(F)cc2[nH]1)c1c[nH]c2c(F)cccc12 — Tmax (female mouse, plasma; intraperitoneal, 6 mg/kg): ~15 min
Cc1cc(C)cc(NC(=O)c2cnn(-c3ccc(C(C)C)cc3)c2C2CCNCC2)c1 — Tmax (SCID mouse, plasma; oral, 50 mg/kg, single dose): ~300 min
COc1nc(-c2cc(C)c(N[C@@H](C)c3c(F)cc(F)cc3F)nn2)ccc1-n1cnc(C)c1 — Tmax (male CD-1 mouse, plasma; oral, 5 mg/kg, single dose): 120 min
CNC(=O)c1cc(Oc2ccc(NC(=O)Nc3ccc(Cl)c(C(F)(F)F)c3)c(F)c2)cc[n+]1[O-] — Tmax (mouse, plasma; oral, 10 mg/kg, single dose): 324 min
CS(=O)(=O)CCNCc1ccc(-c2ccc3ncnc(Nc4ccc(OCc5cccc(F)c5)c(Cl)c4)c3c2)o1 — Tmax (nude mouse, plasma; oral, 200 mg/kg, single dose): 480 min
CC(C)Oc1c(NC(=O)c2ccc(NC(=O)[C@H](CC(N)=O)NC(=O)c3ccc(NC(=O)c4ccc(C#N)cc4)cc3)cc2)ccc(C(=O)Nc2ccc(C(=O)O)cc2)c1O — Tmax (male CD-1 mouse, plasma; subcutaneous, 5 mg/kg, single dose): 100 min
CC(C)(C)c1ccc(O)c(CN(Cc2cc(C(C)(C)C)ccc2O)C2CCC(NC(N)=O)CC2)c1 (stereo not drawn) — Tmax (male C57BL/6 mouse, plasma; intraperitoneal, 10 mg/kg, single dose): 15 min
COc1ccc(C(O)COc2ccc(-c3csc(-c4ccc(OCC(O)c5ccc(OC)c(OC)c5)cc4)n3)cc2)cc1OC (stereo not drawn) — Tmax (C57BL/6 mouse, plasma; oral, 30 mg/kg): 60 min
CNC(=O)[C@H](Cc1c[nH]cn1)NC(=O)CN(CCCc1ccccc1)CC(=O)O — Tmax (male C57BL/6 mouse, plasma; intraperitoneal, 30 mg/kg): 10 min
C=CC(=O)N1CC2CC(n3nc(-c4ccc(C(=O)Nc5ccccn5)cc4)c4c(N)ncnc43)CC2C1 (stereo not drawn) — Tmax (SCID mouse, plasma; oral, 5 mg/kg): 60 min
CN1CCC[C@H](CN2c3ccccc3Sc3ccccc32)C1.O=C(O)CCC(=O)O — Tmax (mouse, plasma; oral, 64 mg/kg, single dose): 120 min
